In assay [1] the target is T1, NUAK family SNF1-like kinase 1 (Homo sapiens) (UniProt O60285).
T1 sequence (whole entry): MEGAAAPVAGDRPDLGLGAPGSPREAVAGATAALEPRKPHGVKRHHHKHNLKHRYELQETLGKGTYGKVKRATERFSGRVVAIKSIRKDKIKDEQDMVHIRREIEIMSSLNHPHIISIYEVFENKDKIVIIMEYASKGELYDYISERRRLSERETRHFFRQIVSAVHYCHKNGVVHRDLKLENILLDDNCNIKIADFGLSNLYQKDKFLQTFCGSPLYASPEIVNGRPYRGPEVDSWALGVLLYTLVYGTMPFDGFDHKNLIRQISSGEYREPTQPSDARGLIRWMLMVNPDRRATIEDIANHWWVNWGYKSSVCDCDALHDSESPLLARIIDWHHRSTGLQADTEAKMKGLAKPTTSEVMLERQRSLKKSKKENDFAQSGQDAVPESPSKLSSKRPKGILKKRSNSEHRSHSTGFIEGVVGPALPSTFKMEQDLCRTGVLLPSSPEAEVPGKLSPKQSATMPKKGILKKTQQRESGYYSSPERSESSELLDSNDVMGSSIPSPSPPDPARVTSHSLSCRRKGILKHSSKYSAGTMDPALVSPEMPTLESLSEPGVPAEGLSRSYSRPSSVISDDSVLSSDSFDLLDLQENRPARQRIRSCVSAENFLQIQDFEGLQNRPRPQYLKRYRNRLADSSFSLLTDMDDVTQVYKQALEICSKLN
The experiment in a line: Inhibition of NUAK1 (unknown origin) expressed in HEK293 cells assessed as reduction in MYPT1 phosphorylation at Ser445 residue at 30 uM incubated for 16 hrs by immunoblot analysis. Format: cell-based. A digest of the protocol: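 HEK-293 Flp/In T-Rex cells stably expressing HA–NUAK1 or HA–NUAK1[A195T] (doxycycline 0.1 μg/ml, 16–24 h to induce) treated with inhibitor 16 h, then detached in EDTA-PBS dissociation buffer containing the same inhibitor concentration, tapped and spun 70 g 3 min; lysed, endogenous MYPT1 immunoprecipitated from 0.5 mg lysate and immunoblotted for p-Ser445 and total MYPT1; three separate experiments.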
Background: A western blot detects proteins with antibodies after separation by electrophoresis.

The target of assay [2] is T1, NUAK family SNF1-like kinase 1 (Homo sapiens). The experiment in a line: Inhibition of NUAK1 in HEK293 cells assessed as reduction in MYPT1 phosphorylation at Ser445 residue at 10 uM incubated for 16 hrs by immunoblot analysis. Format: cell-based. Summed up: (§1)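 HEK-293 cells exposed to inhibitor or DMSO for 16 h; medium replaced by EDTA-PBS dissociation buffer with the same inhibitor concentration to induce detachment (gentle tapping, 70 g, 3 min); cells lysed at once; MYPT1 immunoprecipitated from 0.5 mg lysate, blotted for p-Ser445 and total MYPT1; repeated three times.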

Assay [3] has as its system MEF. The experiment in a line: Antiproliferative activity against NUAK1+/+ MEF cells assessed as reduction in cell viability at 10 uM after 5 days by CellTiter 96 non-radioactive cell proliferation assay. The assay is classed as functional, cell-based. To be noted: Mus musculus, time 5.0 day. A digest of the protocol: (§2)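 Colorimetric CellTiter 96 AQueous proliferation assay in 96-well format; 2000 cells/well seeded for U2OS, 3000 cells/well for MEFs; grown 5 days with or without 10 μM inhibitor; run in triplicate. Inhibitors dissolved in DMSO, final DMSO in medium ≤1%. MEFs cultured in DMEM/10% FBS, glutamine, non-essential amino acids, sodium pyruvate.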

Assay [4] addresses T1, NUAK family SNF1-like kinase 1 (Homo sapiens). As to the kind of experiment: Inhibition of NUAK1 in human U2OS cells assessed as reduction in MYPT1 phosphorylation at Ser445 residues at 10 uM after 16 hrs by immunoblot analysis. The assay is classed as cell-based. A digest of the protocol: (§3)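 U2OS cells or NUAK1+/+ MEFs treated with or without 10 μM inhibitor for 16 h, then 20 min in EDTA-PBS dissociation buffer with 10 μM inhibitor or DMSO; detached by tapping and 70 g 3 min spin, lysed immediately and immunoblotted for MYPT1 p-Ser445; three separate experiments.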

Assay [5] has as its system U2OS. The experiment in a line: Antiproliferative activity against human U2OS cells assessed as reduction in cell viability at 10 uM after 5 days by CellTiter 96 non-radioactive cell proliferation assay. Format: functional, cell-based. As to conditions: time 5.0 day. Summed up:
as §2

The subject of assay [6] is MEF. As to the kind of experiment: Inhibition of cell migration in NUAK1+/+ MEF cells at 10 uM pre incubated for 1 hr followed by overnight incubation and measured after 15 to 20 hrs by microscopic based wound healing assay. The assay is classed as functional. As to conditions: Mus musculus. Summed up:
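Wound healing: equal MEF numbers loaded into both chambers of inserts with a 500 μm gap, inhibitor (10 μM) added 1 h before; after overnight at 37 °C, 5% CO2 insert removed and gap closure filmed by time-lapse microscopy every 2 min over 15–20 h; triplicate.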

The subject of assay [7] is MEF. As to the kind of experiment: Inhibition of NUAK1 in NUAK1+/+ MEF cells assessed as reduction in MYPT1 phosphorylation at Ser445 residues at 10 uM after 16 hrs by immunoblot analysis. To be noted: Mus musculus. The assay is classed as cell-based. Summed up: as §3
Assay [8] has as its system U2OS. As to the kind of experiment: Inhibition of cell invasion in human U2OS cells at 10 uM incubated for 16 hrs by matrigel based transwell assay. Format: functional. Summed up: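 Growth-factor-reduced Matrigel Transwell invasion: U2OS cells serum-deprived 2 h, detached, 2.5×10^5 cells in DMEM/1% BSA added to upper chambers in triplicate, DMEM/10% FBS as chemoattractant below; 16 h at 37 °C, 5% CO2 with or without 10 μM inhibitor in both compartments; cells on lower filter face fixed, stained, imaged ×10 and counted; mean ± S.D.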

The target of assay [9] is High affinity nerve growth factor receptor (Homo sapiens) (UniProt P04629). As to the kind of experiment: Inhibition of recombinant human N-terminal His6-tagged TrkA (441 to 760 residues) expressed in baculovirus infected Sf21 cells assessed as remaining activity at 1 uM using Poly(Glu,Tyr) as substrate incubated for 30 mins in presence of [gamma-33P]ATP by filter binding method relative to control. Summed up: (§4)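 Screened at the International Centre for Protein Kinase Profiling against a 140-kinase panel, with inhibitor at 0.1 or 1 μM; activity expressed as percentage of DMSO control reactions, mean of triplicate reactions.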

Assay [10] has as its target Tyrosine-protein kinase ABL1 (Homo sapiens) (UniProt P00519). The experiment in a line: Inhibition of recombinant human N-terminal GST-tagged ABL (118 to 535 residues) expressed in Escherichia coli co-expressed with His-tagged YopH at 1 uM using EAIYAAPFAKKK as substrate incubated for 30 mins in presence of [gamma-33P]ATP by filter binding method. A digest of the protocol:
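Run within a 140-kinase specificity panel at the International Centre for Protein Kinase Profiling. Compounds were dissolved in DMSO and tested in vitro at 0.1 or 1 μM. Activity is expressed as percentage of kinase activity in DMSO control reactions, as the mean ± S.D. of triplicate reactions.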

For assay [11], the target named is Aurora kinase B (Homo sapiens) (UniProt Q96GD4). As to the kind of experiment: Inhibition of recombinant human N-terminal His6-tagged Aurora B (1 to 344 residues) expressed in Escherichia coli at 1 uM using LRRLSLGLRRLSLGLRRLSLGLRRLSLG as substrate incubated for 30 mins in presence of [gamma-33P]ATP by filter binding method. Summed up:
as §4

The target of assay [12] is AMPK alpha1/beta2/gamma1 (Homo sapiens) (UniProt O43741+P54619+Q13131). As to the kind of experiment: Inhibition of recombinant N-terminal His6-tagged human AMPKalpha1 (11 to 559 residues)/AMPKbeta2 (1 to 272 residues)/AMPKgamma1 (1 to 331 residues) expressed in baculovirus infected Sf21 cells at 1 uM using SAMS as substrate incubated for 30 mins in presence of [gamma-33P]ATP by filter binding method. A digest of the protocol:
as §4

Assay [13] addresses NUAK family SNF1-like kinase 2 (Homo sapiens) (UniProt Q9H093). As to the kind of experiment: Inhibition of GST-tagged NUAK2 (unknown origin) expressed in HEK293 cells using ALNRTSSDSALHRRR as substrate incubated for 30 mins in presence of [gamma-32P]-ATP by Cerenkov counting method. Format: cell-based. A digest of the protocol: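 GST–NUAK2 purified on glutathione–Sepharose from HEK-293 cells 36–48 h after transient transfection; 100 ng enzyme in 50 mM Tris/HCl pH 7.5, 0.1 mM EGTA, 10 mM magnesium acetate, 200 μM Sakamototide, 0.1 mM [γ-32P]ATP, inhibitor in DMSO; 30 min at 30 °C, stopped with 25 mM EDTA, spotted on P81, Cerenkov counted; triplicate; IC50 by non-linear regression versus DMSO control.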

The target in assay [14] is Tyrosine-protein kinase JAK2 (Homo sapiens) (UniProt O60674). The experiment in a line: Inhibition of JAK2 (unknown origin) activity at 1 uM relative to control. Summed up: as §4
In assay [15] the target is MAP/microtubule affinity-regulating kinase 3 (Homo sapiens) (UniProt P27448). As to the kind of experiment: Inhibition of recombinant human N-terminal His6-tagged MARK3 (2 to 729 residues) expressed in baculovirus infected Sf21 cells at 1 uM using CHKtide as substrate incubated for 30 mins in presence of [gamma-33P]ATP by filter binding method. Summed up:
as §4

In assay [16] the target is Serine/threonine-protein kinase MARK1 (Homo sapiens) (UniProt Q9P0L2). As to the kind of experiment: Inhibition of recombinant human N-terminal His6-tagged MARK1 (2 to 795 residues) expressed in baculovirus infected Sf21 cells at 1 uM using KKKVSRSGLYRSPSMPENLNRPR as substrate incubated for 30 mins in presence of [gamma-33P]ATP by filter binding method. Summed up: as §4

The target of assay [17] is T1, NUAK family SNF1-like kinase 1 (Homo sapiens). As to the kind of experiment: Inhibition of NUAK1 in HEK293 cells assessed as reduction in MYPT1 phosphorylation at Ser445 residue at 0.1 to 10 uM incubated for 16 hrs by immunoblot analysis. The assay is classed as cell-based. As to conditions: dose 0.1-10 µM. A digest of the protocol: as §1
Assay [18] concerns the target Serine/threonine-protein kinase BRSK1 (Homo sapiens) (UniProt Q8TDC3). As to the kind of experiment: Inhibition of recombinant human N-terminal His6-tagged BRSK1 (2 to 778 residues) expressed in baculovirus infected Sf21 cells at 1 uM using KKLNRTLSFAEPG as substrate incubated for 30 mins in presence of [gamma-33P]ATP by filter binding method. A digest of the protocol:
as §4

Assay [19] deals with T2, Aurora kinase A (Homo sapiens) (UniProt O14965).
T2 sequence (whole entry): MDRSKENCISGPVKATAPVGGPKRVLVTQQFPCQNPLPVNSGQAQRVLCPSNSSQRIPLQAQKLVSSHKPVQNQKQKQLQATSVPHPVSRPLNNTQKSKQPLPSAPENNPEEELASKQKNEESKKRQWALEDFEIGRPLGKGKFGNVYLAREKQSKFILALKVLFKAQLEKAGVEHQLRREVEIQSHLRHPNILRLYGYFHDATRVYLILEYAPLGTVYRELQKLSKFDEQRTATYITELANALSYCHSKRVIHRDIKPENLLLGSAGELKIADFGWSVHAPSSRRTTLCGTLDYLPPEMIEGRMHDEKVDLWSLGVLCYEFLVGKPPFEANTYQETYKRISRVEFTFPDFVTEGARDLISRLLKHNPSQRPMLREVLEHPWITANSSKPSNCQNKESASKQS
The experiment in a line: Inhibition of recombinant human N-terminal Hi6-tagged Aurora A (2 to 403 residues) expressed in Escherichia coli 1 uM using LRRLSLGLRRLSLGLRRLSLGLRRLSLG as substrate incubated for 30 mins in presence of [gamma-33P]ATP by filter binding method. Summed up: as §4

The source made the active and inactive calls. The calls are words filed in the database; no cut-off is given here.

Chain of NUAK family SNF1-like kinase 2 (Homo sapiens) (Q9H093 whole entry): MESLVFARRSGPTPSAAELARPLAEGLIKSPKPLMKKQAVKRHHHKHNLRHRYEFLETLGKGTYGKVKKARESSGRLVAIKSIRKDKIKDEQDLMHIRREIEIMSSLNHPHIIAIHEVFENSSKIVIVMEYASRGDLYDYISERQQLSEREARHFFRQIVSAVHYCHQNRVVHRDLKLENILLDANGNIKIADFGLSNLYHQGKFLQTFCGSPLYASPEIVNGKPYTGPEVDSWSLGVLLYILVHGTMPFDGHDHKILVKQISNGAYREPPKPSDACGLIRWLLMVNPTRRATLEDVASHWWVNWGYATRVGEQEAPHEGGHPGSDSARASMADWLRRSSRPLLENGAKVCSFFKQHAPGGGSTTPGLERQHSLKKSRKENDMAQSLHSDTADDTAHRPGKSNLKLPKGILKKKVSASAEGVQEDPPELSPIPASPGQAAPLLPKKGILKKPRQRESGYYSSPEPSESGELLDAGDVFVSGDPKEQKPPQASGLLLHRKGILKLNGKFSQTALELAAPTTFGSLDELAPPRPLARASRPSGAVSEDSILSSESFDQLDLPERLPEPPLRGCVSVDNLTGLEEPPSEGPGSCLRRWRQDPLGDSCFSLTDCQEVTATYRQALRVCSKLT
Chain of Tyrosine-protein kinase JAK2 (Homo sapiens) (O60674 whole entry, the tested form may be a part): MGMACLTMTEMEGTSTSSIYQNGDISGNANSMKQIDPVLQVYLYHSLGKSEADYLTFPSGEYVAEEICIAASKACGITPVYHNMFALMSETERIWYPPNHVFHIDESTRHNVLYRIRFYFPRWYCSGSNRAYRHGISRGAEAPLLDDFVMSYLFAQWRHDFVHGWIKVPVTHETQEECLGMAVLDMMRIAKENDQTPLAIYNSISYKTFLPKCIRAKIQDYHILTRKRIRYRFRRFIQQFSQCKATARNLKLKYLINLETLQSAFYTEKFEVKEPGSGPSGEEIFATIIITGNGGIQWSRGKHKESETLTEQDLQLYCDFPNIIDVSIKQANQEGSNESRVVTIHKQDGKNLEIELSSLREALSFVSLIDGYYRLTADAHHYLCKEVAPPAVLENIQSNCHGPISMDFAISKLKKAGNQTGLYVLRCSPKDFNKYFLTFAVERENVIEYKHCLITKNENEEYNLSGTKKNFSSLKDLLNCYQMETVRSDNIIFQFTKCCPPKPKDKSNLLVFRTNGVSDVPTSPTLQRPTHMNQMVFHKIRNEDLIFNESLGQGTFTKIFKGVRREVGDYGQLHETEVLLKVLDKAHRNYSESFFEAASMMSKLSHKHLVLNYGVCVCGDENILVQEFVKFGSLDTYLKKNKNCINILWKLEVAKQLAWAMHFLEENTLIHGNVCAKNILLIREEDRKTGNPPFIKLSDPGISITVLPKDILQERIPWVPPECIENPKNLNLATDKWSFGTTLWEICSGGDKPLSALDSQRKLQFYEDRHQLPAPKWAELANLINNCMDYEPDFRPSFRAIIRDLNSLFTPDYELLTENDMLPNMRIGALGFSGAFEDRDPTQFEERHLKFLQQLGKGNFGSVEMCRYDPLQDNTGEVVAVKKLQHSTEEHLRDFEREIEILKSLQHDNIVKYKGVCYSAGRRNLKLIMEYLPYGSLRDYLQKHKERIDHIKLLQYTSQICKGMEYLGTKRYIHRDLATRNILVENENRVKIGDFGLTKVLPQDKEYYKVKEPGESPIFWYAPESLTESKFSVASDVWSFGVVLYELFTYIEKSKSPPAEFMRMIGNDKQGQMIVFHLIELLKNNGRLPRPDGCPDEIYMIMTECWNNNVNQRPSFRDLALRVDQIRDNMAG
Chain of Aurora kinase B (Homo sapiens) (Q96GD4 whole entry, the tested form may be a part): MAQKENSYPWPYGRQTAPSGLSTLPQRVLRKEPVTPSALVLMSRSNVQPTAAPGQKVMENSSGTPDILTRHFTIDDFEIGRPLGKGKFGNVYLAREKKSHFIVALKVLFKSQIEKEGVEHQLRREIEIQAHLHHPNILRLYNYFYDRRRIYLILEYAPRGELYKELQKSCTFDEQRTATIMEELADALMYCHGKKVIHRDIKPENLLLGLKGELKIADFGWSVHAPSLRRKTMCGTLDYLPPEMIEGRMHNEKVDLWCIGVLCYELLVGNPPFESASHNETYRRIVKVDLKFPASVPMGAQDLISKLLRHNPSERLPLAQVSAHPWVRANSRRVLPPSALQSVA
Chain of Tyrosine-protein kinase ABL1 (Homo sapiens) (P00519 whole entry, the tested form may be a part): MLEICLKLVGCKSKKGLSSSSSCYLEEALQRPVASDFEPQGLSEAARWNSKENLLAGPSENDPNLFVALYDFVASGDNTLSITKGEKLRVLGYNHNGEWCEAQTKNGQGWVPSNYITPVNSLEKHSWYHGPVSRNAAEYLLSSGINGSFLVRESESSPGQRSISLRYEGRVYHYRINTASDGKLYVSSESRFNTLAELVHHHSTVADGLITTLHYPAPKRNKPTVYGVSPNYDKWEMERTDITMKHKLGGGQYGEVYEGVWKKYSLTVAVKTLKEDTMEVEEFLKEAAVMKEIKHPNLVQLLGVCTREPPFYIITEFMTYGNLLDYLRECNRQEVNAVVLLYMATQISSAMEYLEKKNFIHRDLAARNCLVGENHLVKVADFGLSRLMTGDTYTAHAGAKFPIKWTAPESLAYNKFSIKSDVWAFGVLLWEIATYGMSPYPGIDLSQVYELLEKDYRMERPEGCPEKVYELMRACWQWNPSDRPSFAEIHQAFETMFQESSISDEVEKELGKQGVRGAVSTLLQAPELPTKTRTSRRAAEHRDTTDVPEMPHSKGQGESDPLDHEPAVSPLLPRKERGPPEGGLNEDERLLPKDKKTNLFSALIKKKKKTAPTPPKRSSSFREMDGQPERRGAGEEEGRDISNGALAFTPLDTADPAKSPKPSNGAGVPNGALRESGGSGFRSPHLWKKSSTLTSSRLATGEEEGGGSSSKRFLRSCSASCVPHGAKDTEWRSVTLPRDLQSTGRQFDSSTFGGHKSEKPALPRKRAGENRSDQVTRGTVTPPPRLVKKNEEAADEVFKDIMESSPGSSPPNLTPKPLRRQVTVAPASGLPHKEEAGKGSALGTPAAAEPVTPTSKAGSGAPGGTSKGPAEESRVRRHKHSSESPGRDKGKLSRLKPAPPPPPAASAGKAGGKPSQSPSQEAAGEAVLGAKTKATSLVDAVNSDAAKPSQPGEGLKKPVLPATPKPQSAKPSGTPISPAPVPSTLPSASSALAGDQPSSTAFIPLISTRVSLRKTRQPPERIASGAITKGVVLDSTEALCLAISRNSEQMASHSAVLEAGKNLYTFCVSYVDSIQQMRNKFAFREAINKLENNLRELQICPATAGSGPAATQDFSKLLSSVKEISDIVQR
Chain of AMPK alpha1/beta2/gamma1 (Homo sapiens) (O43741 whole entry, looked up, the tested form may be a part): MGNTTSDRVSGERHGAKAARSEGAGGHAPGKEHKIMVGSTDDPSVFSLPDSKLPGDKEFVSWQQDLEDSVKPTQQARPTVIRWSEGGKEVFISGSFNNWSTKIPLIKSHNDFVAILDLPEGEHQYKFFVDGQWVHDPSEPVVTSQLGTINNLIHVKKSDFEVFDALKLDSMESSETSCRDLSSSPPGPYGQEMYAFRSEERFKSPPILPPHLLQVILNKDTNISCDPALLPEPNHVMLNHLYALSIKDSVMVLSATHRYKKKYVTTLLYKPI
Chain of AMPK alpha1/beta2/gamma1 (Homo sapiens) (P54619 whole entry, looked up, the tested form may be a part): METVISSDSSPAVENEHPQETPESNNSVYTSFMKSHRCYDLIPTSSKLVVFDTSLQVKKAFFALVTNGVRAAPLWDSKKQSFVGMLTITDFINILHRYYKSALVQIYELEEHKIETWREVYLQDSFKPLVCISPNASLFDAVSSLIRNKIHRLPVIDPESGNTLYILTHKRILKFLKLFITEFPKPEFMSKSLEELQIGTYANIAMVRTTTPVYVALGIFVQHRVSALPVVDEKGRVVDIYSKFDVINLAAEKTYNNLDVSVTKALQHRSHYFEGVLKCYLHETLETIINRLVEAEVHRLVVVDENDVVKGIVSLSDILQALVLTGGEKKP
Chain of AMPK alpha1/beta2/gamma1 (Homo sapiens) (Q13131 whole entry, looked up, the tested form may be a part): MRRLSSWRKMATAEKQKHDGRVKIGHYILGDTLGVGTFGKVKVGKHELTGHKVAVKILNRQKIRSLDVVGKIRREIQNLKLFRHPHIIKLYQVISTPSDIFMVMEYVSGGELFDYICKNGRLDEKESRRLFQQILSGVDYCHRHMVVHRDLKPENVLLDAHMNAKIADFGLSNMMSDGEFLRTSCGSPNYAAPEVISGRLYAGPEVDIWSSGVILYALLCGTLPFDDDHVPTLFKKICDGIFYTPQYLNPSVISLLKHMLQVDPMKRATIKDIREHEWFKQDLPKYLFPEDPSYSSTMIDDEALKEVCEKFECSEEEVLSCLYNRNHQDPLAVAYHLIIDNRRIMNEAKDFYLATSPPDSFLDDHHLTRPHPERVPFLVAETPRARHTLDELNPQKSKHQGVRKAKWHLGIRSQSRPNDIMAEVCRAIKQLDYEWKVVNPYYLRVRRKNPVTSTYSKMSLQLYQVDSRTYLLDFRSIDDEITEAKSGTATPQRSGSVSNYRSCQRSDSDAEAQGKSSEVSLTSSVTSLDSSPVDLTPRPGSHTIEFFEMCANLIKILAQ

For the compound `Cc1nc(Nc2cnn(C3CCNCC3)c2)nc2c1N(C)C(=O)c1cc3ccccc3cc1N2C`, the inhibition entry (in [1]; in assay [2]; in the assay on MEF [3]; in assay [4]; in the assay with U2OS [5]; with MEF [6]) was “Active” each time. The inhibition result in the assay on MEF [7] and in the assay on U2OS [8] was “Active” throughout. Further, the Activity in [9] came to 82%.
Consider `CN1C(=O)c2ccccc2N(C)c2nc(Nc3cnn(C4CCNCC4)c3)ncc21`, for which the inhibition entry in [10], in assay [11], in assay [12], in [14], in [15] and in [16] was “Active” each time. Besides, the inhibition entry in [17], in [18] and in [19] was “Active” throughout. For the same compound, in [13], the inhibition result was “inactive”.
`CN1C(=O)c2cc3ccccc3cc2N(C)c2nc(Nc3cnn(C4CCNCC4)c3)ncc21`: the inhibition entry in [10], in assay [11], in assay [14], in [17] and in assay [19] was “Active” in each case. In assay [13], the inhibition result is “inactive”.

The values above are taken from ChEMBL document CHEMBL5705897, “Characterization of WZ4003 and HTH-01-015 as selective inhibitors of the LKB1-tumour-suppressor-activated NUAK kinases” (Biochem J, 2014).
